Reference: ChEMBL document CHEMBL4513216, “Probing the Open Global Health Chemical Diversity Library for Multistage-Active Starting Points for Next-Generation Antimalarials” (ACS Infect Dis, 2020)

Test: Toxicity liver stage against HepG2, at 10uM
Assay type: cell-based
Set-up: test concentration 10 uM, cell line HepG2-A16-CD81EGFP
Details: human, HepG2-A16-CD81EGFP cells; read-out: INHIBITION
Summary of the method: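 Uninfected HepG2-A16-CD81EGFP cells, 3 × 10^3 per well, 1536-well, plated on prespotted compound at 10 μM final, parasite-free screening media added to match infected plates; puromycin 10 μM positive, DMSO 0.5% negative; run in parallel with 48 h PbLuc assay at 37 °C, 5% CO2; viability by CellTiter-Glo luminescence, normalized to controls.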

Row | Structure (SMILES) | cytotoxicity at 10 µM [%]
1 | O=C(CNC(=O)c1ccccc1F)NCc1ccccn1 | -0.575
2 | O=C(NC[C@H]1OC[C@@H](NCc2ccc(F)cc2)[C@@H]1O)N1CCOCC1 | 1.17
3 | COC(=O)[C@@H]1Cc2ncn(C)c2CN1S(=O)(=O)Cc1ccccc1 | -0.861
4 | Cn1nc(-c2ccccc2)cc1[C@H]1CN2CC[C@H]1C[C@@H]2CNS(C)(=O)=O | 1.82
5 | O=C(Nc1ccccc1)[C@H]1O[C@H](CCN2CCCCC2)CC[C@@H]1O | -1.36
6 | Cc1nc(C)c(CC(=O)NCc2ccc(F)cc2)s1 | 8.05
7 | CNC(=O)c1nnn(-c2ccccc2F)c1-c1ccccn1 | -4.21
8 | CC(C)C(=O)N1CCC2(CC1)NC(=O)[C@H]1CN(C(=O)N(C)C)C[C@H]12 | 3.03
9 | O=c1ccc2c(n1Cc1cccnc1)CCC(NCc1cccnc1)C2 (centres undefined) | 19.2
10 | CN(C)C(=O)N1CC2(CCOCC2)c2cc(NS(=O)(=O)C3CC3)ccc21 | -7.15
11 | COCCN1CCc2ncc(CN(C)C)n2CC1 | -0.0807
12 | Cc1ccsc1C(=O)N1CCCc2c(c(=O)n(C)n2C)C1 | 6.95
13 | CNC(=O)[C@@H]1COC[C@H]2CN(C(=O)c3ccc(OC)cc3)C[C@H]21 | 9.48
14 | CS(=O)(=O)N1CCCC12CCCN(S(=O)(=O)c1cccc(F)c1)C2 (centres undefined) | 0.88
15 | CCc1cccc(NC(=O)N2CCn3cnc(COC)c3C2)c1 | 5.35
16 | CNC(=O)CN1CCOCC2(CCCN(Cc3ccoc3)C2)C1 (centres undefined) | 6.65
17 | O=C(NC1CCCC1)C1Cc2nc(-c3ccsc3)sc2N1CC1CC1 (centres undefined) | 16.6
18 | Cc1ccc(CN2C[C@@H](c3ccccc3)[C@@]3(CCNC3=O)C2)o1 | -119
19 | COc1ccccc1C1SCC(=O)Nc2c1c(=O)[nH]n2C1CCCCC1 (centres undefined) | -1.2
20 | CC(C)n1[nH]c(=O)c2c1NC(=O)CC2c1ccc(S(C)(=O)=O)cc1 (centres undefined) | -2.28
21 | Cn1nc(CNC(=O)C2CCCC2)cc1C1CC1 | -0.265
22 | Cc1cc(C(F)(F)F)nn1C(C)C(=O)Nc1ccncc1 (centres undefined) | 3.1

Row | Structure (SMILES) | cytotoxicity at 10 µM [%]
23 | COc1cccc(S(=O)(=O)N2CCOC(C)(C(N)=O)C2)c1 (centres undefined) | 3.08
24 | CN1CCC(c2cccc(NCc3ccncc3)n2)CC1 | 6.08
25 | O=C1CN(C(=O)C2CN(c3ccccc3)CCO2)CCN1 (centres undefined) | 1.91
26 | Cc1cc(-c2cnc(N3CCOCC3)nc2-c2cccnc2C)on1 | -21.4
27 | CCN1CCCC(c2cc(Nc3cnccn3)nc(C)n2)C1 (centres undefined) | -12.9
28 | Cc1ccc(CC(=O)N(C)CC2(O)CCCN(c3ccccn3)C2)s1 (centres undefined) | -14.1
29 | O=C1Nc2ccccc2CC12CCCN2Cc1cccnc1 (centres undefined) | 7.27
30 | CNC(=O)c1ccc(CN(C)C(=O)Nc2nnc(C(C)C)s2)cc1 | -14
31 | CNC(=O)CNC(=O)Nc1ccc(F)c(Br)c1 | 7.92
32 | Cc1cccc(NC(=O)CNC(=O)c2ccccc2F)c1 | -1.24
33 | O=C1NCCCC1NC(=O)C1(c2cccc(Cl)c2)CCC1 (centres undefined) | -2.09
34 | Cc1cc(NCCC(=O)NC(C)C)nc(-c2ccncc2)n1 | -6.74
35 | O=C(NCc1cnn(-c2ccc(F)cc2F)c1)C1CCCO1 (centres undefined) | 8.69
36 | CN1CCN(CC(NCc2ccc(F)cc2)c2ccccc2)CC1 (centres undefined) | -15.7
37 | Cc1nc(CN2CCN(C(=O)Cc3cccc(Cl)c3)CC2)no1 | -4.76
38 | CCCc1cc(NC2CCc3nc(C)nn3C2)n2ncnc2n1 (centres undefined) | -10.4
39 | O=C(COc1ccc(-c2ccccc2)nc1)NCC1CC1 | 6.8
40 | CCc1cnc(CN(C)C2CCN(CCCS(=O)(=O)NC)C2)o1 (centres undefined) | 7.82
41 | O=C(c1csc(-c2ncccn2)n1)N1CCN2CCCCC2C1 (centres undefined) | 4.55
42 | O=C(c1nc(=O)[nH][nH]1)N1CCCCCC1 | 14.1
43 | Cc1ccc(Cl)cc1S(=O)(=O)NCc1cnc(N(C)C)n1C | 5.17
44 | Cc1noc(C(C)NC(=O)[C@@H](C)NC(=O)OC(C)(C)C)n1 (some centres undefined) | 5.81

Row | Structure (SMILES) | cytotoxicity at 10 µM [%]
45 | CCN(C(=O)Nc1cc(C)on1)C(C)c1cccc(O)c1 (centres undefined) | 2.52
46 | CN1CCOC(CNCc2c(Cl)nc3ccccn23)C1 (centres undefined) | -0.0638
47 | CCc1nc(CN2CCN(C(=O)c3csc(C(C)C)n3)CC2)no1 | 11.3
48 | Cc1n[nH]c(C2CN(Cc3csc(C4CCCC4)n3)CCO2)n1 (centres undefined) | 12.9
49 | CC(=O)NC(C)(C)c1noc(C2(C#N)CCCCC2)n1 | 7.57
50 | C=C(C)Cn1ccc2cc(OC)c(F)cc2c1=O | 3.09
51 | CSc1ccc(OC(C)C(=O)Nc2c(C)n[nH]c2C)cc1 (centres undefined) | 6.8
52 | Cc1cc(C2CCCN(C(=O)c3c(C)noc3C)C2)n[nH]1 (centres undefined) | -6.63
53 | CNC(=O)[C@@H]1C[C@H]2CN(Cc3ccc(C)o3)C[C@H]2N1C(C)=O | -103
54 | CCN1CCN(C[C@@H]2CN(c3ncccc3F)C[C@@H]2CO)CC1 | -6.45
55 | CCC[C@H]1CN(S(=O)(=O)c2ccccc2)C[C@@H]1N | 1.35
56 | N#Cc1ccc(N2CCC(c3nccn3Cc3cscn3)CC2)nc1 | -7.01
57 | Cc1cc(C)nc(CN(C)C(=O)c2cccc(CCC(C)(C)O)c2)c1 | -3.25
58 | CCC1C=CCN1C(=O)c1cc(COc2ccccc2OC)[nH]n1 (centres undefined) | 2.93
59 | CCC(=O)N1CCN(C(=O)Nc2cccc(C#N)c2)[C@H]2CS(=O)(=O)C[C@H]21 | -46
60 | Cc1oc(-c2ccoc2)nc1CN1CCCCC1CCc1ccccc1 (centres undefined) | -1.48
61 | COc1cccn(CC(=O)N2CCCC3(CCCO3)CC2)c1=O (centres undefined) | 0.955
62 | CCc1c(C)sc(NC(=O)CN2CCOCC2)c1C(=O)OC | 19.3
63 | CC1CCN(S(=O)(=O)c2ccc(C(=O)N3CCSCC3)cc2)CC1 | 9.54
64 | CN(CCCc1cnn(C)c1)C(=O)C1COc2ccccc2C1 (centres undefined) | -5.91
65 | CCc1cc(NCCc2ccc(O)cc2)n2nccc2n1 | -16.3
66 | CNc1nc(C2CCCN2C(C)=O)nc2c1CCN(CC1CC1)C2 (centres undefined) | -0.361

Row | Structure (SMILES) | cytotoxicity at 10 µM [%]
67 | COc1ccc(C)cc1CC(=O)NS(=O)(=O)c1ccc(C(N)=O)cc1 | 8
68 | CN(Cc1ccc(F)cc1)C(=O)Nc1cccnc1N1CCCC1 | -4.26
69 | Cn1cnc2c1CCN(Cc1csc(-c3ccc(F)cc3)n1)C2 | -4.78
70 | CC(C)CNC(=O)c1cccc(CN2CCc3c(ncn3C)C2)c1 | -6.98
71 | CN1CCN(c2cc(CNC(=O)c3ccsc3)ccn2)CC1 | -7.27
72 | Cc1cc2n(n1)CC(CNCc1ccc(N3CCOCC3)nc1)CN2 (centres undefined) | -15.3
73 | Cc1cc(NC(=O)NCC(c2ccccc2)N2CCOCC2)n(C)n1 (centres undefined) | -11
74 | CCOc1ccc(C#N)cc1NCC(=O)NC1(C#N)CCCC1 | -30.8
75 | CC(C)c1nc2c(n1C)CCN(CCCOc1ccc(C#N)cc1)C2 | -12.8
76 | Cc1ccc(NC2CCN(C(=O)c3ccc(C#N)cc3)CC2)nn1 | -4.28
77 | Cc1cc(NS(=O)(=O)c2ccc(C(=O)O)cc2F)ccc1F | -1.96
78 | CC(C)c1nc2n(n1)CC(NCc1nnc(C3CC3)o1)CC2 (centres undefined) | -11.6
79 | CCCC(=O)N1CCN(CC(O)COCC)CC1 (centres undefined) | -20.6
80 | COc1cc(C)ccc1OCC(=O)NS(=O)(=O)c1ccc(Br)s1 | -7.72
81 | CC(=O)N(Cc1ncc(C)o1)C1CCN(Cc2sc(C)nc2C)C1 (centres undefined) | -19.8
82 | CCc1nc(C2CCCN(C(=O)CC3CCOCC3)C2)no1 (centres undefined) | -15.3
83 | CCc1nc(CN2CCCN(CC(=O)Nc3cccnc3)CC2)no1 | -17.4
84 | COc1ccc(C(O)CNc2c(C#N)c(=O)n(C)c(=O)n2C)cc1 (centres undefined) | -7.34
85 | COc1ccc(C(C)NC(=O)NCCCn2cncn2)cc1F (centres undefined) | 2.12
86 | COc1ccc(CN(C)Cc2nc3c(cnn3C)c(=O)[nH]2)cc1OC | 0.457
87 | CC(C)(C)OC(=O)N1CCN(C(=O)c2sccc2C2CC2)CC1 | 2.38
88 | CCN(CCNC(=O)c1ccccc1Br)C1CC1 | 3.32

Row | Structure (SMILES) | cytotoxicity at 10 µM [%]
89 | O=C(c1ccccn1)N1CCC2(CC1)COC(COCC1CCCC1)C2 (centres undefined) | -1.18
90 | Cn1cc(C(=O)NCc2cn3c(n2)CN(CC2CCCC2)CC3)cn1 | 7.17
91 | CN(Cc1cccnc1)[C@@H]1CN(C(=O)c2ccoc2)[C@@H]2CCCO[C@H]12 | -1.81
92 | CCOCC1CN(Cc2cccnc2OC)Cc2cnn(C)c21 (centres undefined) | -1.6
93 | O=C1CC(c2ccccc2)C2(CCN(Cc3nccs3)CC2)N1 (centres undefined) | 4.67
94 | Cc1ccc(CN2CCC[C@@H]3CN(C(=O)c4ccco4)C[C@@H]32)s1 | -1.05
95 | Cc1cc(C(=O)N2CC[C@@H](N(C)C)[C@@H]2Cc2ccccc2)no1 | -0.567
96 | Cc1ccc(CN2CCC3(CC2)CN(c2cnn(C)c2)C(=O)CO3)o1 | 2.96
97 | COc1ccc(CN2C[C@@H]3CN(Cc4ccncc4)C[C@@H]3C2=O)cc1 | -3.86
98 | CCCS(=O)(=O)N1C[C@@H]2CN(Cc3cccs3)CCO[C@@H]2C1 | -145
99 | Cn1cccc1C(=O)N1CCC2(CCCN2c2ncccn2)CC1 | 6.07
100 | O=C(c1cccnc1)N1CCOC2(COCCN(c3cncnc3)C2)C1 (centres undefined) | 4.53
101 | CCc1ncnc2c1CCN(Cc1nccs1)CC2 | 6.56
102 | CN(C)c1ncc(-c2cc(C(=O)NCCC#N)n(CC3CC3)c2)cn1 | 1.29
103 | CN1C(=O)CCCC12CCCN(Cc1cccs1)C2 (centres undefined) | -0.302
104 | Cc1ccsc1CNC1CCCc2c1cnn2C (centres undefined) | 2.27
105 | COCCN1CC[C@]2(CN(Cc3ccccn3)C[C@H]2C)C1=O | 8.86
106 | O=C1N(CC2CC2)CCC12CCN(c1ncccn1)CC2 | 3.77
107 | O=C(c1n[nH]c2c1CN(C1CCOCC1)CC2)N1CCCC1 | -2.39
108 | CN(C)[C@@H]1CN(Cc2ccco2)C[C@@H]2CCCO[C@@H]21 | 2.75
109 | Cc1ccc(N2CC[C@@H]3CN(Cc4cccc(C)n4)C[C@@H]3C2)nn1 | 6.34
